Screening results (PubChem BioAssay)
STEP block – blocks human striatal-enriched tyrosine phosphatase; P54829; recombinant STEP, OMFP fluorogenic substrate, fluorescence; inhibition, % at 20 µM; actives 0.25% (n = 360,000);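 active = inhibition at 20 µM, scaled per plate between control wells, above about 37%, limit read from the data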;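 also: 0% = DMSO with enzyme and substrate and 100% = substrate only without enzyme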
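Measure: Control-normalized % inhibition with plate pattern correction | Test system: STEP phosphatase, cell-free reaction | Medium: pH 6.0 Bis-Tris with DTT and Tween 20 | Technique: Fluorescence, 480/540 nm | Times: Reaction 20 min, ambient temperature | Doses: Single compound dose of 20 µM, 1% DMSO final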
rCAG binder – molecules binding r(CAG) RNA repeats | r(CAG) RNA repeat, TO-PRO-1 dye displacement fluorescence | inhibition, % at 3 µM | actives 1.3% (n = 370,000) | AID 651821;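 active = inhibition above the plate cutoff, the mean of all test compounds on that plate plus 3 SD, cut at about 35% in these data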;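 also: 0% = DMSO alone and 100% = 100 µM mitoxantrone as full dye displacement; higher means more dye released from RNA so lower well fluorescence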
LMPTP inh – blocks human LMPTP phosphatase; recombinant LMPTP-A, OMFP fluorogenic substrate, fluorescence intensity; inhibition, % at 20 µM; actives 0.22% (n = 360,000); AID 651560;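 active = compounds that cut the enzyme signal by at least half of the control window in the single-dose screen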;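 also: plate controls were DMSO wells with enzyme plus substrate for no effect and substrate without enzyme for full effect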
Target sequence (P24666 whole entry, looked up): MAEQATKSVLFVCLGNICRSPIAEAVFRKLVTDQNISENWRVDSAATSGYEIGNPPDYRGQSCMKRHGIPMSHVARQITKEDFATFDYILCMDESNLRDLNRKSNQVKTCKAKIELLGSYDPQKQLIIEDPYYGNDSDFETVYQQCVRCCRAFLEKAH
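Assay system: LMPTP-A, protein tyrosine phosphatase of low molecular weight / Medium: pH 6.0 Bis-Tris buffer with DTT and Triton X-100 / Schedule: 50 min enzyme reaction at room temperature, protected from light / Measured by: endpoint fluorescence intensity from OMFP dephosphorylation / Read-out basis: % inhibition relative to no-enzyme and uninhibited control wells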
Scp-1 inhibitor – Scp-1 (human) phosphatase inhibition | Q9GZU7 | Recombinant Scp1, phosphopeptide, malachite green phosphate absorbance | AID 493091 | inhibition, % at 20 µM | actives 0.88% (n = 340,000);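 active = inhibition above about 50% at 20 µM, limit read from the data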;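 also: plate controls were DMSO wells with enzyme for no effect and wells lacking enzyme for full effect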
Target sequence (Q9GZU7 76-261 limits assumed): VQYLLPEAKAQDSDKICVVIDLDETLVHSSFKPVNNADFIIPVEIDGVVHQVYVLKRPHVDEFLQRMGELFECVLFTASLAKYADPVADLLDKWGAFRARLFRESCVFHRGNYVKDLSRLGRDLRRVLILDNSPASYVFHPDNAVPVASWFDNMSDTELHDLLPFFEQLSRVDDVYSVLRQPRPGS
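Test system: SCP-1 catalytic domain; Buffer or medium: Acidic Tris acetate buffer with magnesium and detergent; Also added: Phosphorylated 17-residue peptide substrate; Compound: single 20 µM dose, 1% DMSO; Schedule: enzyme reaction 45 min at room temperature, colour 5 min, stabilisation 30 min; Signal: Phosphate-binding colour reagent, absorbance read at 630 nm.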
NadD block – blocks S. aureus nicotinate mononucleotide adenylyltransferase; purified NadD enzyme, colorimetric absorbance read-out; inhibition, % at 20 µM; actives 0.78% (n = 360,000); AID 602399; in the data active = inhibition above about 26%
Scp-1 conf – confirmation of human Scp-1 phosphatase inhibitors | recombinant SCP-1 catalytic domain, phosphate release, malachite green absorbance | AID 540281 | actives 61% (n = 2,500) | shares compounds with Scp-1 inhibitor | inhibition, % at 20 µM;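 also: plate controls were DMSO with enzyme for no effect and buffer wells lacking enzyme for full effect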
MG interference – counter-screen for Scp-1 inhibitors: colorimetric interference; shares compounds with Scp-1 inhibitor; Colorimetric interference counterscreen, malachite green absorbance 630 nm; apparent inhibition (interference), % at 20 µM; 2,500 tested, under 10 active;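 also: compounds added after enzyme reaction finished so only phosphate colour detection is probed; plate controls were DMSO wells with completed Scp-1 reaction for no effect and substrate wells lacking enzyme for full effect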
Scp-1 Tm shift – Scp-1 (human) binding by thermal shift. shares compounds with Scp-1 inhibitor. thermal shift relative to vanadate control, % at 40 µM. Recombinant SCP1, Sypro Orange thermal shift Tm. actives 25% (n = 1,500);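 active = substances whose mean melting-temperature shift, as a percentage of the reference inhibitor's shift, reaches about 5.3%, limit read from the data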;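 also: 0% = Tm of DMSO wells and 100% = Tm with sodium orthovanadate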
Active calls of the source: *. Shown are actives, neighbours in structure and some others; about 2.6% of the full set was active somewhere.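 The calls were made as follows, unless noted: active = inhibition of at least 30% at 20 µM; inactive = the rest.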

For O=S(=O)(Nc1nc2ccccc2nc1N1CCc2ccccc2C1)c1ccc(Br)cc1 the results were STEP block -0.4, rCAG binder 13.5, LMPTP inh 2.5, Scp-1 inhibitor -3.7 and NadD block 0.2.
O=C(OCc1cc(=O)n2c(n1)sc1ccccc12)c1ccc2c(=O)n3c(nc2c1)CCC3 was read as STEP block 9.9, rCAG binder 19.8, LMPTP inh 38.9, Scp-1 inhibitor 72.5*, NadD block 17.0, Scp-1 conf 52.5*, MG interference -12.6 and Scp-1 Tm shift -2.4.
Screening O=C(CSc1nnc(COc2ccccc2)n1Cc1ccco1)NCc1ccco1 returned STEP block 1.8, rCAG binder 14.7, LMPTP inh 5.1, Scp-1 inhibitor 87.6*, NadD block 16.3, Scp-1 conf 67.3*, MG interference -11.4 and Scp-1 Tm shift -13.2.
For NS(=O)(=O)c1ccc(NC(=O)CSc2nnc(NC3CC3)s2)cc1 the results were STEP block 11.7, rCAG binder -1.1, LMPTP inh 0.5, Scp-1 inhibitor 86.6*, NadD block 2.1, Scp-1 conf 46.6*, MG interference -24.1 and Scp-1 Tm shift 1.6.
Cc1cccc(C)c1NC(=O)CN1C(=O)S/C(=C\c2cccn2-c2cccc(C(=O)O)c2)C1=O was read as STEP block 18.2, rCAG binder 10.2, LMPTP inh 0.2, Scp-1 inhibitor 57.8*, NadD block 8.2, Scp-1 conf 81.0*, MG interference -13.4 and Scp-1 Tm shift 6.6*.
Screening CCOc1cccc(=O)c2c(C)n(-c3ccc(C(=O)O)cc3)c(C)c12 returned STEP block 31.0, rCAG binder 27.9, LMPTP inh 2.9, Scp-1 inhibitor 60.0*, NadD block 12.4, Scp-1 conf 54.7*, MG interference -3.5 and Scp-1 Tm shift 15.1*.
O=C(N=Nc1c(O)[nH]c2ccc([N+](=O)[O-])cc12)c1cc(-c2ccccc2Cl)nc2ccccc12 was read as STEP block 85.2*, rCAG binder 16.6, LMPTP inh 79.8*, Scp-1 inhibitor 94.8*, NadD block 18.9, Scp-1 conf 77.3*, MG interference -8.2 and Scp-1 Tm shift 8.8*.
For COc1ccc(NC(=O)CN2C(=O)C(c3ccccc3)=NC23CCCCCC3)cc1 the results were STEP block 0.3, rCAG binder 1.1, LMPTP inh 1.0, Scp-1 inhibitor 58.6*, NadD block 1.1, Scp-1 conf -25.8 and MG interference -22.8.
For Cc1cc(C)cc(CC(=O)N2CCC2(C)C(=O)NS(=O)(=O)c2ccc(Br)cc2)c1 (stereo not drawn) the results were STEP block -1.9, rCAG binder 23.2, LMPTP inh -1.3 and NadD block -5.6.
Screening COCCCn1cc(CN2CC=CS2(=O)=O)nn1 returned rCAG binder 2.5.
`O=C(CSc1nnc(-c2ccncc2)n1-c1ccc(F)cc1)NC(=O)NCc1ccco1` gave STEP block 4.9, rCAG binder -1.5, LMPTP inh 6.6, Scp-1 inhibitor 88.6*, NadD block 9.0, Scp-1 conf 64.5*, MG interference -8.2 and Scp-1 Tm shift -3.2.
`Cc1c(C(=O)O)cccc1-n1c(C)cc(C=O)c1C` gave STEP block 5.9, rCAG binder 2.0, LMPTP inh -0.3, Scp-1 inhibitor 56.1*, NadD block 2.8, Scp-1 conf 43.7*, MG interference -13.7 and Scp-1 Tm shift -4.6.
`COCC#Cc1cnc2c(c1)C(=O)N([C@@H](C)CO)C[C@H](C)[C@H](CN(C)C(=O)c1ccc3c(c1)OCO3)O2` gave rCAG binder 5.5.
